Laboratory results taken from PubChem BioAssay AID624466 (The Scripps Research Institute Molecular Screening Center, 2012).
Hit rate of the full screen: of about 360,000 compounds, about 5,400 (1.5%) were called active. The sample as a whole holds a higher share of actives than the screen did. Unmarked numbers belong to inactive results.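 Rule for the calls: active = inhibition above a per-plate cutoff, the mean inhibition of test compounds on that plate plus 3 SD (cut at about 49% in these data); inactive = the rest.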

target: Trace amine-associated receptor 1 (Homo sapiens) (UniProt Q96RJ0); assay: human TAAR1 antagonists, primary screen, Fluo-8 calcium fluorescence, CHO RD-HGA16 cells (AID 624466); conditions: CHO RD-HGA16 TAAR1, Fluo-8 calcium fluorescence, antagonist; at 3 µM; hits give high values;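 note: 0% = DMSO plus EC80 beta-PEA response and 100% = DMSO alone without agonist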
Sequence (Q96RJ0 whole entry, looked up): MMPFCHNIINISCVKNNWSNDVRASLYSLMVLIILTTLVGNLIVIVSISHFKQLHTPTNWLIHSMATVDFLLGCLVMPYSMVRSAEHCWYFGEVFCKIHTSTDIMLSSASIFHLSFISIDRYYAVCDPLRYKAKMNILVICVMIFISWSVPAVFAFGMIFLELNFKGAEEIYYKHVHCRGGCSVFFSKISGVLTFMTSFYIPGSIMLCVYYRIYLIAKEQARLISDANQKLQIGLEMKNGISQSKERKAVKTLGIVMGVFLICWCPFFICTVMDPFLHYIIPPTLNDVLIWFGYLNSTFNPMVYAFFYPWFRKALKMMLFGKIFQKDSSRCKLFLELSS
Outline: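 Test system: CHO RD-HGA16 cells bearing hTAAR1 | Reagent: β-PEA, EC80 | Compound dosing: 3 µM, single point | Schedule: Dye loading 75 min at 37 °C, then 30 min room temperature | Signal: Calcium fluorescence with Fluo-8 | Evaluation: Percent inhibition of PEA-evoked calcium signal, max/basal emission ratio | Control set: DMSO-only wells and EC80 β-PEA-stimulated wells | Repeats: Singlicate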

In order of falling inhibition:
1. Cc1ccc(Sc2ccc(NC(=O)c3ccc(F)cc3)cc2C#N)cc1  47.8%
2. CCOc1cc(N2CCOCC2)c(OCC)cc1NC(=O)C1=NN(c2cccc(C)c2)C(=O)CC1  44.9%
3. COc1cccc(-c2cnc3c(NC(C)=O)cc(-c4cccc(NC(C)=O)c4)cn23)c1  33.8%
4. O=S1(=O)c2c(cccc2N2CCCC2)O[C@H](COCc2ccccc2)CN1C1CC1  23.8%
5. CCOc1cc(N2CCOCC2)c(OCC)cc1NC(=O)COC(=O)[C@H](Cc1c[nH]c2ccccc12)NC(C)=O  22.1%
6. Cc1nc(N2CCOCC2)c2c(C)c(C(=O)Nc3ccc(C(F)(F)F)cc3)sc2n1  15.7%
7. CCN(CC(=O)Nc1ccc(NC(C)=O)cc1)C(=O)CSC(=S)N1CCCC1  14.2%
8. COc1ccccc1-c1cc(NC(C)=O)c2ncc(-c3ccc(F)cc3)n2c1  11%
9. C/C(=N\Nc1nc(Nc2ccccc2)nc(N2CCOCC2)n1)c1cccs1  9.62%
10. CC(=O)Nc1ccc(NC(=O)C2CCCN(S(=O)(=O)c3ccc(Cl)cc3)C2)cc1 (stereo unspecified)  9.58%
11. CCn1cc(CCC(=O)NCc2ccc(F)cc2)c2ccccc21  8.18%
12. COc1ccc(Nc2ncc(F)c(N3CCOCC3)n2)cc1  7.62%
13. O=C(NCCN1C(=O)S/C(=C\c2cccnc2)C1=O)c1cccc(OC(F)F)c1  7.53%
14. NC(=O)c1oc2ccccc2c1NC(=O)Cc1ccccc1  7.4%
15. CC(C)C[C@H]1CNC(=O)C(=O)N1C[C@H]1CCCN1C[C@H](Cc1ccc(O)cc1)N1C[C@H](CC(C)C)N(CC2CCCCCC2)C(=O)C1=O  6.77%
16. COc1ccc(CCNC(=O)C2CCCN(S(=O)(=O)c3ccc(OC)cc3)C2)cc1 (stereo unspecified)  5.88%
17. CSc1ccc(Oc2cccc3c2S(=O)(=O)N([C@H](C)c2ccccc2)C[C@@H](COCc2ccccc2)O3)cc1C  5.23%
18. Cc1ccc(-c2nc3c(Cl)cc(C(F)(F)F)cn3c2Cc2cccc(Cl)c2)cc1  3.71%
19. COC(=O)c1ccc2nc(-c3ccccc3)c(Cc3ccc(OC)cc3C)n2c1  3.43%
20. Cc1ccc(-c2cc(C(=O)NN)n[nH]2)o1  2.39%
21. O=C(NCCCc1ccccc1)C1CCC(=O)N(CCc2ccc(Cl)cc2)C1 (stereo unspecified)  2.14%
22. COC(=O)Cc1nnn2c1[C@H](C)[C@@H](OC)c1cc(Br)ccc1-2  1.99%
23. COc1ccc(NC(=O)C2=C(C)NC(=O)NC2c2ccccc2[N+](=O)[O-])cc1 (stereo unspecified)  1.55%
24. C=CCN1C(=O)N(Cc2ccccc2)c2ccccc2S1(=O)=O  -0.33%
25. Cc1[nH]c2ccccc2c1CC(=O)Nc1ccc(Nc2cccnc2)c(-c2cccc(Cl)c2)c1  -0.4%
26. CCCCNC(=O)C[C@@H]1C[C@@]2(C(=O)OC)CC(C)(C)CC=C2N(Cc2ccco2)C1=O  -0.44%
27. COC(=O)c1cc(OC)c(OC)cc1NC(=O)CSc1ccc(C)cc1  -0.75%
28. Cc1nc(N2CCN(c3ccccn3)CC2)c2c(C)c(C(=O)Nc3ccc(F)c(Cl)c3)sc2n1  -1.25%
29. CSc1ccc(C#N)cc1NC(=O)c1cccc(Cl)c1  -1.36%
30. CN(CC(=O)NCc1ccc(Cl)cc1)S(=O)(=O)c1cccs1  -2.12%
31. CC1CCN(C(=O)c2ncn3c2C(=O)N[C@@H](C)C3)CC1  -2.44%
32. COC(=O)C1(C(=O)OC)C/C=C\CN(S(=O)(=O)c2ccccc2[N+](=O)[O-])CCC1  -2.45%
33. COc1ccc(OC)c(Nc2nc3ccccc3n3cnnc23)c1  -3.9%
34. COCCNC(=O)c1cc2c(Br)ccc(Br)c2nc1N  -4.31%
35. CCOC(=O)[C@]12CCCC=C1N(Cc1ccc3c(c1)OCO3)C(=O)[C@H](CC(=O)N1CCN(C(=O)c3ccco3)CC1)C2  -4.35%
36. COc1ccccc1N1CC(C(=O)NCCN2C(=O)S/C(=C\c3cccnc3)C2=O)CC1=O (stereo unspecified)  -4.74%
37. COC(=O)c1ccc2nc(-c3cccc(Br)c3)c(Cc3ccc(OC)cc3C)n2c1  -4.86%
38. COC(=O)N1Cc2ccnnc2CC1c1ccccc1Br (stereo unspecified)  -6.91%
39. O=C(O)C1CCCN(S(=O)(=O)c2cccc3cccnc23)C1 (stereo unspecified)  -9.13%
40. CCOC(=O)[C@]12CCCC=C1N(CCC1=CCCCC1)C(=O)[C@H](CC(=O)N1CCOCC1)C2  -9.23%
41. COc1ccccc1CNC(=O)C1CCCN(S(=O)(=O)c2cccc3cccnc23)C1 (stereo unspecified)  -10.9%
42. Cc1ccc(SCC(=O)Nc2ccc3c(c2)OCCO3)cc1  -11.4%
43. CC1(C)CC(=O)C2=C(C1)Nc1cc(C(=O)c3ccccc3)ccc1NC2c1ccccn1 (stereo unspecified)  -12.4%
44. C[C@H]1CN([C@@H](C)CO)S(=O)(=O)c2ccc(-c3cccc(F)c3)cc2O[C@@H]1CN(C)C  -12.6%
45. C[C@@H]1CN([C@H](C)CO)S(=O)(=O)c2ccc(C#C[C@@H](C)O)cc2O[C@@H]1CN(C)Cc1ccc(-c2ccccc2)cc1  -12.7%
46. O=S1(=O)CC(N2CCN(Cc3ccccc3F)CC2)CN1Cc1cn(Cc2cccc(C(F)(F)F)c2)nn1 (stereo unspecified)  -13%
47. NC(=O)c1oc2ccccc2c1NC(=O)CS(=O)(=O)c1ccccc1  -13.1%
48. CCCCNC(=O)CCn1nc(-c2ccc(Cl)cc2)ccc1=O  -14.1%
49. O=C(Nc1nnc(SCc2c(Cl)cccc2Cl)s1)c1cccc([N+](=O)[O-])c1  -16.3%
50. CSc1ncnc2c1ncn2CCCNCC1CCCCC1  -17.2%
51. CC(C)(C)SCCNC(=O)c1cccc([N+](=O)[O-])c1  -20.6%
52. Brc1ccc(COCCc2cn(Cc3ccccc3)c3ccccc23)cc1  -22%
53. O=C1[C@H]2[C@@H](c3ccc(C(F)(F)F)cc3)N[C@]3(CCCN(Cc4ccc(Br)cc4)C3=O)[C@H]2C(=O)N1Cc1ccccc1  -23.7%
54. Cc1ccc(CNC(=O)CCS(=O)(=O)c2ccc3c(c2)CC(C)N3C(=O)C2CC2)o1 (stereo unspecified)  -23.9%
55. CCOC(=O)C1CCN(C(=O)C2(NC(=O)Nc3cccc(F)c3)CCCCC2)CC1  -26.8%
56. CCCNC(=O)C[C@@H]1CC[C@@H]2[C@H](COC[C@H](O)CN2C(=O)c2cc(Cl)cc(Cl)c2)O1  -27.3%
57. COC(=O)c1cc2c(c3c4ccccc4n(S(=O)(=O)c4cccc(C)c4)c13)C(=O)N(Cc1ccccc1)C2  -30.3%
58. Cc1ccc(C)c(NS(=O)(=O)c2c(C)[nH]c(C)c2C(=O)N2CCCCC2)c1  -30.8%
59. Cc1cc(C)n2c(NCc3ccccc3)c(CC(C)C)nc2n1  -31.3%
60. CC(=O)C12CC(C)=C(C)CC1CC1C3CCC4=CC(=O)CCC4(C)C3CCC12C (stereo unspecified)  -34.7%
61. CC(=O)Nc1ccc(NC(=O)CS(=O)(=O)c2cn(CC(=O)N3CCCCC3)c3ccccc23)cc1  -35.2%
62. COC(=O)C1=C(C(=O)OC)C2C=C(C(C)C)C1C(=O)C2(C)O (stereo unspecified)  -37.3%
63. COC(=O)[C@@]12C[C@@H](CC(=O)NCc3cccc(C(F)(F)F)c3)C(=O)N(Cc3ccco3)C1=CCC(C)(C)C2  -43.8%
64. C=CC[C@]12C[C@@]3(O[C@H](c4ccc(C(F)(F)F)cc4)N=C3C[C@H](c3ccc(OC)cc3)[C@H]1C)N(C1CCN(Cc3ccccc3)CC1)C2=O  -52.6%

For `COc1ccc(Sc2ccc(NC(=O)c3cccc(Cl)c3)cc2C#N)cc1`, the inhibition was 48.8% (active).
For `COc1cccc(-c2cnc3c(NC(C)=O)cc(-c4cc(F)ccc4OC)cn23)c1`, the inhibition was 56.7% (active).
`Cc1ccc(SCC(=O)c2cc(C)c(OC(=S)N(C)C)c(C)c2)cc1` was tested, and the inhibition was 57% (active).
In the case of `CCCCNc1c(-c2cccc(Sc3ccc(OC)cc3)c2)nc2ccccn12`, the inhibition is reported as 87.9% (active).
`c1ccc(Nc2nc(N3CCOCC3)c3ccccc3n2)cc1` was tested, and the inhibition was 74.1% (active).
In the case of `COc1ccc(S(=O)(=O)N2CCCC(C(=O)Nc3ccc(NC(=O)c4ccccn4)cc3)C2)cc1` (stereo unspecified), the inhibition is reported as 63% (active).
For `COc1ccc(NC(=O)C2CCCN(S(=O)(=O)c3cccc4cccnc34)C2)cc1OC` (stereo unspecified), the inhibition was 66.5% (active).
For `CCOc1cc(N2CCOCC2)c(OCC)cc1NC(=O)COc1cccc2cccnc12`, the inhibition was 56.4% (active).
In the case of `O=C(NCCN1C(=O)S/C(=C\c2cccnc2)C1=O)c1ccc(S(=O)(=O)N2CCCC2)cc1`, the inhibition is reported as 49.1% (active).
With `O=S1(=O)c2c(cccc2N2CCCCC2)O[C@H](COCc2ccccc2)CN1C1CC1` the inhibition was 51.8% (active).
For `C[C@@H]1CN([C@@H](C)CO)S(=O)(=O)c2ccc(C#Cc3cccc(F)c3)cc2O[C@H]1CN(C)S(=O)(=O)c1cn(C)cn1`, the inhibition was 68.3% (active).
With `O=C(Nc1ccc(C2CC2(Cl)Cl)cc1)c1cccc([N+](=O)[O-])c1` (stereo unspecified) the inhibition was 49.6% (active).
For `COc1ccc(CC(=O)Nc2c(C(N)=O)oc3ccccc23)cc1`, the inhibition was 62.3% (active).
In the case of `Cc1nc(N2CCN(c3ccccn3)CC2)c2c(C)c(C(=O)Nc3ccc(F)cc3)sc2n1`, the inhibition is reported as 58% (active).
In the case of `COC(=O)Cc1nnn2c1[C@H](C)[C@H](c1ccccc1Br)OCC2`, the inhibition is reported as 73.5% (active).
For `COC(=O)Cc1nnn2c1[C@H](C)[C@H](c1ccccc1[N+](=O)[O-])OCC2`, the inhibition was 51.6% (active).
`CSc1ncnc2c1ncn2CC(=O)C1CCC2C3CCC4=CC(=O)CCC4(C)C3CCC12C` (stereo unspecified) was tested, and the inhibition was 61.8% (active).
